Experimental findings from ChEMBL document CHEMBL3272319, “Alkyl streptozotocin analogues with improved biological activities” (J Med Chem, 1976) are described below.

Data set [1] has as its system Bacillus subtilis. Put plainly: Antibacterial activity against Bacillus subtilis ATCC 6633 assessed as growth inhibition after 18 hrs by broth dilution method. It counts as functional. The following applies: ATCC 6633, 18 h. Put shortly: (§1)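 Twofold serial dilutions in heart infusion broth. Inoculum was a 24-h heart infusion broth culture diluted 100-fold in physiological saline. Tubes incubated 30 °C for 18 h; the table footnote gives 32 °C for 24 h. MIC in µg/ml is the lowest level giving complete growth inhibition.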
Background: Dilution methods test growth across graded concentrations, often in twofold steps.

A short description of data set [2]: Antitumor activity against mouse S180A allografted in ICR mouse assessed as tumor growth at 50 mg/kg, ip qd for 5 days measured on day 7 relative to control. In kind it is functional. The following applies: route intraperitoneal. Put shortly:
(§2)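 Ascites Sarcoma 180 (1 × 10^7 cells) implanted into ICR mice, six animals per group. Five daily ip injections in saline (days 1–5). Sacrificed day 7. T/C % computed from total packed cell volume (ascites volume × PCV) vs controls. Grades: 100-66 = -, 65-41 = +, 40-11 = ++, 10-0 = +++.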

Data set [3] has as its system Escherichia coli. Kind of data set: Antibacterial activity against Escherichia coli NIHJ JC-2 assessed as growth inhibition after 18 hrs by broth dilution method. In kind it is functional. Conditions: NIHJ JC-2, 18 h. Put shortly: as §1
A short description of data set [4]: Ratio of compound LD50 to streptozotocin LD50 for JCL-ICR mouse. In kind it is ADME, organism-based. The following applies: in vivo.
The subject of data set [5] is Pseudomonas fluorescens. Kind of data set: Antibacterial activity against Pseudomonas fluorescens NIHJ B-254 assessed as growth inhibition after 18 hrs by broth dilution method. In kind it is functional. The following applies: NIHJ B-254, 18 h. Put shortly: as §1
The nature of data set [6]: (§3) Acute toxicity in ip dosed JCL-ICR mouse assessed as animal death. In kind it is organism-based. Conditions: JCL-ICR, in vivo. Put shortly:
(§4)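 Groups of ten female JCL-ICR mice given single ip dose in physiological saline; deaths followed over 7 days; LD50 (and LD10) derived by Litchfield–Wilcoxon method.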

The test system of data set [7] is Mus musculus. The description is as §3. It counts as organism-based. Conditions: in vivo. In a few lines: as §4
Data set [8] relates to Mus musculus. Put plainly: Toxicity in ICR mouse allografted with mouse S180A assessed as mortality at 50 mg/kg, ip qd for 5 days. More on the design: dose 50 mg/kg, route intraperitoneal. Conditions: in vivo, 120 h. In kind it is organism-based. In a few lines:
(§5)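 Ascites Sarcoma 180 (1 × 10^7 cells) implanted into ICR mice, six per group; compound in saline ip once daily days 1-5; sacrifice on day 7; total packed cell volume (ascites volume × PCV) compared with controls as T/C %; mortality recorded.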

Data set [9] relates to Proteus vulgaris. Put plainly: Antibacterial activity against Proteus vulgaris AHU 1469 assessed as growth inhibition after 18 hrs by broth dilution method. Conditions: AHU 1469, 18 h. In kind it is functional. Put shortly:
as §1

For data set [10], the system named is Salmonella typhi. Kind of data set: Antibacterial activity against Salmonella typhi IFM 3020 assessed as growth inhibition after 18 hrs by broth dilution method. In kind it is functional, Salmonella enterica subsp. enterica serovar Typhi. Conditions: Salmonella enterica, IFM 3020, 18 h. In a few lines:
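Twofold serial dilutions in heart infusion broth; inoculum from 24 h heart infusion broth culture diluted 100-fold in physiological saline; tubes incubated 30 °C for 18 h; MIC (µg/ml) = lowest level giving complete growth inhibition.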

The test system of data set [11] is Staphylococcus aureus. Kind of data set: Antibacterial activity against Staphylococcus aureus FDA 209P JC-1 assessed as growth inhibition after 18 hrs by broth dilution method. It counts as functional. The following applies: FDA 209P JC-1, 18 h. Put shortly:
as §1

The subject of data set [12] is Shigella sonnei. Kind of data set: Antibacterial activity against Shigella sonnei assessed as growth inhibition after 18 hrs by broth dilution method. In kind it is functional. Put shortly:
as §1

The subject of data set [13] is Klebsiella pneumoniae. Put plainly: Antibacterial activity against Klebsiella pneumoniae ATCC 10031 assessed as growth inhibition after 18 hrs by broth dilution method. In kind it is functional. Conditions: ATCC 10031, 18 h. In a few lines:
as §1

In data set [14] the test system is Rattus norvegicus. Put plainly: Diabetogenic activity in Wistar rat assessed as increase in blood sugar level at 74.7 mg/kg, iv administered as single dose by glucose oxidase method. In kind it is ADME, organism-based. More on the design: dose 74.7 mg/kg, route intravenous. The following applies: in vivo. Put shortly: (§6)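 Male Wistar rats, about 200 g, five per group, fasted 16 h. Single iv dose into the femoral vein in physiological saline, equimolar across compounds. Caudal-vein blood sampled at set times over 24 h. Sugar measured by glucose oxidase.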

For data set [15], the system named is Mus musculus. Put plainly: Toxicity in BDF1 mouse allografted with mouse L1210 cells assessed as mortality at 50 mg/kg, ip qd for 5 days. The following applies: in vivo, 120 h. It counts as organism-based. Details: dose 50 mg/kg, route intraperitoneal. In a few lines:
(§7)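 L1210 (1 × 10^5 cells) implanted into BDF1 mice, six per group; compound in saline ip once daily days 1-5; effect read as % increase in life span, ILS = [(treated life span/control life span) − 1] × 100.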

Data set [16] has as its system Mus musculus. Kind of data set: Ratio of compound LD10 to streptozotocin LD10 for JCL-ICR mouse. It counts as ADME, organism-based. The following applies: in vivo.
For data set [17], the system named is L1210. Put plainly: Antitumor activity against mouse L1210 cells allografted in BDF1 mouse assessed as increase in host lifespan at 50 mg/kg, ip qd for 5 days relative to control. The following applies: 120 h, route intraperitoneal. In kind it is functional. Put shortly: as §7
The subject of data set [18] is Enterococcus faecalis. Put plainly: Antibacterial activity against Streptococcus faecalis ATCC 10541 assessed as growth inhibition after 18 hrs by broth dilution method. In kind it is functional. Conditions: ATCC 10541, 18 h. In a few lines: as §1
In data set [19] the test system is Micrococcus luteus. Kind of data set: Antibacterial activity against Sarcina lutea ATCC 9341 assessed as growth inhibition after 18 hrs by broth dilution method. It counts as functional. Conditions: ATCC 9341, 18 h. Put shortly: as §1
The subject of data set [20] is Mus musculus. Kind of data set: Toxicity in ICR mouse allografted with mouse S180A assessed as mortality at 25 mg/kg, ip qd for 5 days. In kind it is organism-based. Details: dose 25 mg/kg, route intraperitoneal. Conditions: in vivo, 120 h. Put shortly: as §5
Data set [21] has as its system L1210. Put plainly: Antitumor activity against mouse L1210 cells allografted in ip dosed BDF1 mouse assessed as 30% increase in host lifespan administered for qd for 5 days. It counts as functional.
Data set [22] in a line: Acute toxicity in iv dosed dog. It counts as organism-based, Canis lupus familiaris. The following applies: in vivo.
In data set [23] the test system is Ehrlich. Kind of data set: Antitumor activity against mouse EAC allografted in ICR mouse assessed as tumor growth at 150 mg/kg, ip qd for 5 days measured on day 7 relative to control. In kind it is functional. The following applies: route intraperitoneal. In a few lines: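 Ehrlich ascites carcinoma (1 × 10^7 cells) implanted into ICR mice, six per group. Drug in saline ip, qd days 1–5. Mice killed day 7. Total packed cell volume = ascites volume × % packed cell volume; T/C % = TPCV treated/control × 100. Activity graded from T/C.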

Data set [24] concerns Rattus norvegicus. Kind of data set: Diabetogenic activity in Wistar rat assessed as increase in blood sugar level at 30 to 120 mg/kg, ip qd for 1 month measured 24 hrs last drug dosage by glucose oxidase method. It counts as ADME, organism-based. Details: dose 30-120 mg/kg, route intraperitoneal. Conditions: in vivo. Put shortly: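 Male Wistar rats, about 150 g, five per group. Drug in physiological saline given ip qd on days 1–30. Blood drawn 24 h after the last dose. Sugar measured by glucose oxidase.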

Data set [25] has as its system Mus musculus. Put plainly: Toxicity in ip dosed BDF1 mouse allografted with mouse L1210 cells assessed as optimal dose required for mortality administered qd for 5 days. Conditions: in vivo, 120 h. It counts as organism-based.
Data set [26] can be described thus: Antitumor activity against mouse S180A allografted in ICR mouse assessed as tumor growth at 25 mg/kg, ip qd for 5 days measured on day 7 relative to control. The following applies: route intraperitoneal. In kind it is functional. Put shortly:
as §2

The nature of data set [27]: Antitumor activity against mouse S180A cells allografted in ip dosed ICR mouse administered qd for 5 days. In kind it is functional. Conditions: 120 h. In a few lines:
as §2

The nature of data set [28]: Acute toxicity in iv dosed mouse. It counts as organism-based. The following applies: in vivo.
Data set [29] in a line: Therapeutic index, ratio of LD10 for JCL-ICR mouse to ED90 for mouse S180A cells allografted in ICR mouse. The following applies: read-out: TI.
Data set [30] has as its system Rattus norvegicus. Put plainly: Diabetogenic activity in Wistar rat assessed as increase in blood sugar level at 68 mg/kg, iv administered as single dose by glucose oxidase method. In kind it is ADME, organism-based. Details: dose 68 mg/kg, route intravenous. Conditions: in vivo. In a few lines: as §6
Data set [31] has as its system Mus musculus. Put plainly: Toxicity in ICR mouse allografted with mouse EAC assessed as mortality at 150 mg/kg, ip qd for 5 days. Details: dose 150 mg/kg, route intraperitoneal. In kind it is organism-based. The following applies: in vivo, 120 h. Put shortly: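 Ehrlich ascites carcinoma (1 × 10^7 cells) implanted into ICR mice, six per group; compound ip daily for 5 days; mice sacrificed day 7; tumour burden as total packed cell volume (ascites volume × PCV), T/C % vs controls; mortality recorded.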

Molecules are shown by their SMILES. Where only a bound is given, the exact number is not on record here.

A word on the MIC: it is the smallest concentration in the dilution series that meets the test's criterion for growth inhibition. Usually T/C stands for the ratio of treated to control. Usually LD50 stands for the dose at which mortality reaches 50%. As a reminder, the ILS is the gain in survival time of treated over control animals, in per cent.

For `CCCO[C@@H]1O[C@H](CO)[C@@H](O)[C@H](O)[C@H]1NC(=O)N(C)N=O`, the MIC in data set [1], in data set [3], in data set [5], in data set [9], in [10] and in data set [11] was greater than 1000 µg/mL throughout. Moreover, the MIC in [12], in data set [13], in data set [18] and in data set [19] was greater than 1000 µg/mL each time. The T/C in data set [2] is given as 32%. In data set [4], the selectivity ratio worked out at 2. Besides, in data set [6], the LD50 is 2150 mg/kg. For the same compound, in data set [7], the LD10 was 1240 mg/kg. The Activity result in data set [8], in data set [14] and in [15] was “Non-toxic” in each case. The Ratio in data set [16] was determined as 2. In addition, the ILS at 50 mg/kg in data set [17] came out at 30%.

Consider `CO[C@@H]1O[C@H](CO)[C@@H](O)[C@H](O)[C@H]1NC(=O)N(C)N=O`, for which the MIC in [1], in data set [3], in [5], in [9], in [10] and in data set [11] was greater than 1000 µg/mL each time. Further, the MIC in [12], in data set [13], in data set [18] and in [19] was greater than 1000 µg/mL each time. Further, the Activity result in data set [20] was “Non-toxic”; in data set [21], 33 mg/kg/day; in data set [24] it was “Non-toxic”; in data set [25], 400 mg/kg/day; in [15], “Non-toxic”; in data set [30] it was “Non-toxic”. In data set [31], the Activity result was “Non-toxic”. In addition, the selectivity ratio in [4] worked out at 2; in [29], 16. The values for the LD50 in data set [22], in data set [6] and in data set [28] were 400 mg/kg, 1700 mg/kg and 1620 mg/kg, respectively. The LD10 in data set [7] turned out to be 800 mg/kg. For the same compound, the T/C in data set [23] worked out at 1%; in data set [26], 22%. In data set [27], this compound came in with an ED90 of 50 mg/kg/day. In data set [16], the Ratio turned out to be 2. The ILS at 50 mg/kg in data set [17] was 40%.
